Assay outcomes (PubChem)
The list is not random: actives were taken first. Their share in the collection is about 2.1%.
zfTRPN1 agonist: activates the zebrafish TRPN1 channel. HEK293 zebrafish TRPN1-YFP, Fluo-8 calcium fluorescence; 100% = response to 87 µM carbachol. activation, % at 3 µM. 0.18% of 220,000 active. AID 1424;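 active means activation above its plate's cutoff, the mean activation of test wells on that plate plus 3 SD, cut at about 19% in these data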;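 further: 0% = DMSO alone and 100% = 87 µM carbachol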
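Control set: carbachol 87 µM as high control, DMSO as low control; system: HEK293 stable line with zebrafish TRPN1-YFP; read-out: % activation versus carbachol response; detection: intracellular calcium fluorescence with Fluo-8; doses: single test compound dose, 3 µM nominal, 0.3% DMSO; schedule: dye 1 h 37 °C plus 30 min RT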
IMP-1 inh: blocks Pseudomonas aeruginosa IMP-1 metallo-beta-lactamase | 0.45% of 290,000 active | purified IMP-1, nitrocefin hydrolysis, epi-absorbance fluorescence | AID 1556 | inhibition, % at 5.6 µM;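 active means inhibition above the mean plus 3 SD of all compounds in the same screening run, cut at about 4.5% in these data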;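 further: 0% = IMP-1 with DMSO and 100% = DMSO wells lacking enzyme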
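Test system: recombinant IMP-1 enzyme, purified / Medium: HEPES buffer pH 7.1 with ZnSO4 and Brij 35 / Doses: single dose, 5.6 µM / Times: 25 °C, 15 min preincubation, 25 min reaction / Detection: Epi-absorbance via hydrolysed-nitrocefin quenching of white-plate fluorescence, 480/530 nm, EDTA stop / Evaluation: percent inhibition from optical density relative to buffer-blank wells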
TRPML3 ag: agonists of human TRPML3 channel. Q8TDD5. HEK293 TRPML3-YFP, Fluo-8 calcium fluorescence; 100% = the carbachol control signal. activation, % at 3 µM. 0.29% of 220,000 active;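 active means activation above its plate's cutoff, the mean activation of the plate's test wells plus 3 SD, cut at about 12% in these data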;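 further: 0% = DMSO only wells and 100% = carbachol wells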
Target sequence (Q8TDD5 whole entry, looked up): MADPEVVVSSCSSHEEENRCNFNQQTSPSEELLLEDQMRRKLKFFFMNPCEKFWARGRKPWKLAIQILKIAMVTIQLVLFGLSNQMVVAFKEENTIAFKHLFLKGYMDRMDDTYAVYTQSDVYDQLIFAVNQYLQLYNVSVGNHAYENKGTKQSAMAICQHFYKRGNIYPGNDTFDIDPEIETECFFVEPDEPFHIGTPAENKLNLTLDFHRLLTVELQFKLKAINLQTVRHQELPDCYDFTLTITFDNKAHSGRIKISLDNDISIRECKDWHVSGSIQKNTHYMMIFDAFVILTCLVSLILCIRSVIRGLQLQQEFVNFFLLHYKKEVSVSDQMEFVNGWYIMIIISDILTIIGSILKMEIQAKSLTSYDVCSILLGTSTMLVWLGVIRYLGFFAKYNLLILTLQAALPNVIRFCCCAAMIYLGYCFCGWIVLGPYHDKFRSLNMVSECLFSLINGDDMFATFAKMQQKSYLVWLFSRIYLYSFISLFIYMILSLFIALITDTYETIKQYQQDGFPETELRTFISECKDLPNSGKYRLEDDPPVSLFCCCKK
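Test system: HEK293 cells stably carrying human TRPML3-YFP; Doses: single dose, 3 µM final nominal compound, 0.3% DMSO final; Schedule: dye loading 1 h 37 °C then 30 min ambient, 125 s read; Technique: Fluo-8 calcium fluorescence; Benchmarks: high control carbachol 87 µM, low control DMSO.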
VIM-2 inh: blocks Pseudomonas aeruginosa VIM-2 metallo-beta-lactamase | purified VIM-2, nitrocefin hydrolysis, epi-absorbance fluorescence | inhibition, % at 5.6 µM | 0.89% of 290,000 active | AID 1527;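 active means inhibition above the mean of all tested compounds plus 3 SD, cutoff set per screening run, cut at about 7.5% in these data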;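 further: red hydrolysis product quenches plate fluorescence so inhibitors raise well fluorescence; 0% = enzyme with DMSO and 100% = DMSO without enzyme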
CRFR2-BP ag: agonists of human CRF-binding protein/CRF-R2 receptor complex. HEK293 CRF-R2/CRF-BP, calcium dye fluorescence (FLIPR); percent of saturating CRF peptide response. activation, % at 13.2 µM. 0.46% of 350,000 active. AID 588473;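 active means activation of at least 50%, plus an integration ratio under a set limit after plate pattern correction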;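 further: plate controls were neutral control wells without compound for no effect and CRF at EC100 for full effect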
CRFBP-R2 block: antagonists of CRF-binding protein/CRF-R2 receptor complex. AID 588475. inhibition, % at 11.8 µM. HEK293 CRF-R2/CRF-BP, CRF-induced calcium fluorescence. 0.59% of 350,000 active;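 active means inhibition of the ligand-induced calcium signal above about 50% at the single tested concentration, limit read from the data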
TRPN1 counter: zebrafish TRPN1 agonism as TRPML3 agonist counter-screen | shares compounds with TRPML3 ag | HEK293 zebrafish TRPN1-YFP, Fluo-8 calcium fluorescence; scaled: carbachol wells 100%, DMSO wells 0% | activation, % at 3 µM | 10% of 310 active | AID 1525;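 active means mean activation over replicates above a set limit taken from the earlier TRPN1 channel primary screen, cut at about 19% in these data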;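 further: 100% = carbachol and 0% = 0.3% DMSO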
TRPML3 ag conf: confirmation of human TRPML3 channel agonists | shares compounds with TRPML3 ag | HEK293 TRPML3-YFP, Fluo-8 calcium fluorescence; 100% set by carbachol, 0% by DMSO | activation, % at 3 µM | 80% of 310 active | AID 1526;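 active means activation above a set limit derived from the earlier primary screen, cut at about 12% in these data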
An asterisk follows results filed as active; x = no result shown.

SMILES | zfTRPN1 agonist | IMP-1 inh | TRPML3 ag | VIM-2 inh | CRFR2-BP ag | CRFBP-R2 block | TRPN1 counter | TRPML3 ag conf
COc1cc(C(=O)N/N=C/c2coc3ccc(Cl)cc3c2=O)ccc1O | x | 2 | x | 1 | 2 | 2 | x | x
COc1ccc(Cn2c(C)nnc2-c2cnn(C)c2N)cc1 | 0 | -2 | 0 | -3 | 0 | 10 | x | x
O=C(c1ccccc1F)N(NC(=O)C(O)(c1ccccc1)c1ccccc1)c1ccccc1 | -3 | -4 | 18* | -4 | -2 | 18 | -2 | 30*
O=S(=O)(Nc1ccccc1N1CCCCC1)c1ccc(Cl)s1 | -3 | -4 | 139* | -3 | -1 | -12 | -2 | 110*
O=C(COC(=O)c1ncc(Cl)c(Cl)c1Cl)NCCc1ccccc1 | x | x | x | x | 0 | 9 | x | x
COc1ccccc1C1CN=NC12CCCc1ccccc1C2=O (stereo not drawn) | -2 | -2 | 24* | -5 | 2 | -10 | 0 | 91*
COc1cc(S(=O)(=O)N(C)C2CCCCC2)c(C)cc1C | -3 | -4 | 54* | -2 | 1 | 14 | -3 | 63*
Cc1ccc(S(=O)(=O)c2c(C)nn(C(C)(C)C)c2OC(=O)C2CCCC2)cc1 | 2 | 0 | 32* | -1 | 4 | 1 | 2 | 24*
CN(C)S(=O)(=O)N1CCN(c2cc(Cl)ccc2Cl)CC1 | -1 | -2 | 16* | -1 | 1 | -5 | -2 | 18*
COc1ccc(N2C(=O)C(F)(F)C2c2ccccc2F)cc1 (stereo not drawn) | -3 | -3 | 21* | -5 | -1 | 9 | -2 | 34*
CCCOc1ccc(NC(=O)c2c(-c3ccccc3)noc2C)cc1 | -1 | 3 | -1 | 0 | 0 | 4 | x | x
O=C(Nc1nc(-c2ccc3ccccc3c2)cs1)C1CCN(S(=O)(=O)c2cccs2)CC1 | 0 | 1 | 19* | -2 | 0 | 1 | 3 | 52*
O=C(CCNC(=O)c1ccccc1Cl)NCC(c1ccco1)N1CCCC1 (stereo not drawn) | x | x | x | x | -1 | 1 | x | x
C#CC1(NC(=S)Nc2cccc(OC)c2)CCCCC1 | x | x | x | x | -3 | 4 | x | x
Cc1nc2ccc(C(=O)N3c4ccccc4CC3C)cc2s1 (stereo not drawn) | 2 | -5 | 0 | -2 | 0 | -15 | x | x
Clc1nnc(N/N=C/c2ccccc2)c2ccccc12 | 0 | 2 | 0 | 0 | 0 | 23 | x | x
CC(=O)c1c(C(C)=O)c(C)n(-c2cccc([N+](=O)[O-])c2)c1C | 1 | -2 | 1 | -4 | 4 | -5 | x | x
COc1ccc(Cc2nnc(NC(=O)c3ccc(F)cc3)s2)cc1OC | x | -3 | x | -4 | 0 | -1 | x | x
CC1CCCC(C)N1CCNC(=O)CCc1nnc2n(Cc3ccccc3)c(=O)c3ccccc3n12 (stereo not drawn) | x | -4 | x | 3 | 2 | -15 | x | x
Cc1nn(C(C)(C)C)c(OC(=O)C2CCCC2)c1S(=O)(=O)c1ccccc1 | 0 | -6 | 16* | -2 | 2 | 5 | -1 | 23*
COc1ccc(C(C)(C)C)cc1NC(=O)c1cc(S(=O)(=O)N(C)C)ccc1N1CCCC1 | -2 | -3 | 34* | -1 | -2 | -10 | 0 | 33*
COc1cc(/C=C2\SC(=S)N(Nc3ncc(C(F)(F)F)cc3Cl)C2=O)ccc1O | 15 | 4 | 13* | 2 | 115* | -169 | 29* | 15*
Cc1onc(-c2ccccc2)c1C(=O)N(Cc1ccco1)Cc1cccs1 | -2 | -2 | 29* | -1 | -1 | 9 | -3 | 19*
Cc1cc(C)c(N2CCN(S(=O)(=O)N3CCCCCC3)CC2)c(C)c1 | 2 | -2 | 67* | -3 | 35 | -39 | 45* | 165*
CC(=O)c1ccc(NC(=S)NC(C)c2ccc(Cl)cc2Cl)cc1 (stereo not drawn) | 16 | -2 | 14* | -4 | 25 | -37 | 17 | 9
SMILES | zfTRPN1 agonist | IMP-1 inh | TRPML3 ag | VIM-2 inh | CRFR2-BP ag | CRFBP-R2 block | TRPN1 counter | TRPML3 ag conf
CC(C)[C@H](NS(=O)(=O)c1ccccc1)C(=O)OCC(=O)Nc1ccccc1Sc1ccccc1 | -3 | -2 | 42* | -1 | 2 | -26 | 0 | 66*
Cc1cccc(Nc2nc(Cl)ncc2F)c1C | x | -5 | x | -2 | 0 | 0 | x | x
Cc1ccccc1S(=O)(=O)c1c(C)cc(C)n(C(C)C)c1=O | -2 | -3 | 30* | -4 | -1 | 8 | -3 | 35*
CN(C)S(=O)(=O)c1cc([N+](=O)[O-])ccc1N1CCCCCC1 | -1 | -2 | 16* | -2 | -1 | 45 | 1 | 14*
COC(=O)c1cnc(N2CCCN(S(=O)(=O)c3ccccc3)CC2)nc1C(F)(F)F | 0 | 1 | 13* | 1 | 0 | 9 | 1 | 13*
COc1cccc(/C=N/NC(=O)c2ccc(N3CCCC3=O)cc2)c1 | x | -1 | x | 0 | 1 | 0 | x | x
O=C1CN(S(=O)(=O)c2ccc(F)cc2)CC(=O)N1CCc1ccccc1 | 0 | -3 | 12* | -1 | x | x | 1 | 23*
COc1ccccc1C1(CC(=O)N2CCCCC2)CCOC(C(C)C)C1 (stereo not drawn) | 0 | -2 | 14* | -3 | 1 | -17 | -1 | 11
O=C(CN(Cc1ccccc1)C(=O)CCC(=O)Nc1nccs1)NCc1ccccc1 | x | -1 | x | -1 | -1 | -10 | x | x
Cc1c(NC(=S)N/N=C/c2ccc(Br)cc2)c(=O)n(-c2ccccc2)n1C | 0 | -4 | 0 | 0 | 0 | -4 | x | x
CC(=O)c1sc(NC(=O)C2(F)C(F)(F)C(F)(F)C(F)(F)C(F)(F)C2(F)F)nc1C | 19 | -2 | 22* | -3 | 49 | 66* | 31* | 16*
CCOc1c(Cl)cc(CNc2ccc(S(N)(=O)=O)cc2)cc1OC | 2 | -1 | -1 | 0 | 3 | 10 | x | x
CCCN(CCC)S(=O)(=O)c1ccc(C(=O)N2CCCc3ccccc32)cc1 | 6 | 3 | 133* | -3 | 0 | -27 | 6 | 104*
O=C(NC1CCN(Cc2ccc(Cl)c(Cl)c2)CC1)c1ccccc1 | x | -4 | x | -2 | 2 | -23 | x | x
Cc1cc(C)cc(N2C(=O)CSC2c2cccs2)c1 (stereo not drawn) | -1 | -3 | 16* | -3 | 51* | -68 | 3 | 16*
CC(C)CCN1C(Nc2ccccc2)=NC[C@@H]1CC(C)C | x | -2 | x | -1 | -2 | 1 | x | x
